Each structure is given as a SMILES string.

Here are results for seven compounds from ChEMBL document CHEMBL1138485, “Discovery of inducible nitric oxide synthase (iNOS) inhibitor development candidate KD7332, part 1: Identification of a novel, potent, and selective series of quinolinone iNOS dimerization inhibitors that are orally active in rodent pain models” (J Med Chem, 2009).

In series [1] the target is T1, Nitric oxide synthase, inducible (Homo sapiens, UniProt P35228). Briefly: Inhibition of human iNOS expressed in HEK293 cells assessed as NO production by transient transfection assay. Type of series: cell-based. In a few lines:
(§1)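 HEK293 cells grown to ~70% confluence in DMEM/10% FBS with pen/strep. Cells transiently transfected with 10 µg human or murine iNOS plasmid (Fugene 6), 4 h at 37 °C, 10% CO2. Trypsinized, plated at 5 × 10⁵ cells/mL and dosed at once; 1400W 100 µM final as positive control. After 18 h, NO read as DAN fluorescence (10 µg/mL, 20 min RT, then NaOH). EC50 from 3 runs, 10-point curves, n = 8/point.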

Series [2] has as its target T1, Nitric oxide synthase, inducible. The series can be described thus: Inhibition of human iNOS expressed in HEK293 cells assessed as NO production at 100 uM by transient transfection assay. It counts as cell-based.
The target in another series is T2, Nitric oxide synthase 3 (Homo sapiens, UniProt P29474).
T2 sequence (P29474 whole entry): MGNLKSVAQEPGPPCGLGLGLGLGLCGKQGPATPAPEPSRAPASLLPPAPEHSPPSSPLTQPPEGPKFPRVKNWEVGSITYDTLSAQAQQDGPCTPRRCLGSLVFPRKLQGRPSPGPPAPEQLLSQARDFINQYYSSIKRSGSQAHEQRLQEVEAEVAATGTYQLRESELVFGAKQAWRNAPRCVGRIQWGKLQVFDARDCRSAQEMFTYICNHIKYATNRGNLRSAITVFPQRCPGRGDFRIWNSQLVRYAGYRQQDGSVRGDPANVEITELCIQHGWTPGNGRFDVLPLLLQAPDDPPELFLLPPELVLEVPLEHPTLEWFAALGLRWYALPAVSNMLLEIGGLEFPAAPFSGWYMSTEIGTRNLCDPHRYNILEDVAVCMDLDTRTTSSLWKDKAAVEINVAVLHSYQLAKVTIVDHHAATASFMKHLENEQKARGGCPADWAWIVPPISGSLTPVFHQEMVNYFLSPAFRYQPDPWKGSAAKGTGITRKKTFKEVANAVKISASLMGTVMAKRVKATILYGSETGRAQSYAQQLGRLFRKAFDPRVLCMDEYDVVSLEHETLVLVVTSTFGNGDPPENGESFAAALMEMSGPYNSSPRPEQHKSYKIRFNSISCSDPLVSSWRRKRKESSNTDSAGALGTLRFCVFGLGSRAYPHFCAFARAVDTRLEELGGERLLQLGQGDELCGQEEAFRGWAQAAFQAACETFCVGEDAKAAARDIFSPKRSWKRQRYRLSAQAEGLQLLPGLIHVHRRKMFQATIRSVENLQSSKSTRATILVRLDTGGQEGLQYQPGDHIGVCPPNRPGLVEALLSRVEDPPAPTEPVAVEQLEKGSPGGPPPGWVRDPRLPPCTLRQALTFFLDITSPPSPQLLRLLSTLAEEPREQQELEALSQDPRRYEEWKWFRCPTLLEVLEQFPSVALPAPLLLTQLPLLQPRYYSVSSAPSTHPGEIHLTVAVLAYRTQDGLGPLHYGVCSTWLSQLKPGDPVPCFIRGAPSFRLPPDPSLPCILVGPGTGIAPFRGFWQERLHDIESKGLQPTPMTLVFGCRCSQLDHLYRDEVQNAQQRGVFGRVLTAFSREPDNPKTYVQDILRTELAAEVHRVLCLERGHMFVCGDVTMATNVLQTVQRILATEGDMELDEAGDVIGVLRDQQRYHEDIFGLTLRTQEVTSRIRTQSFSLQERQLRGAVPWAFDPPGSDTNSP
Briefly: Inhibition of human eNOS expressed in HEK293 cells assessed as NO production by transient transfection assay. Type of series: cell-based. An outline of the steps:
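HEK293 cells grown to ~70% confluence in DMEM/10% FBS with pen/strep, transfected with 15 µg human eNOS plasmid plus Fugene 6 (3:1 µL:µg), 4 h at 37 °C, 10% CO2. Cells replated at 5 × 10⁵/mL, compound added at once, 24 h incubation, then A23187 (83 nM final). After 18 h, NO read by DAN fluorescence.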

The target of the next series is Nitric oxide synthase 1 (Homo sapiens, UniProt P29475). Briefly: Inhibition of human nNOS expressed in HEK293 cells assessed as NO production by transient transfection assay. It counts as cell-based.
Chain of Nitric oxide synthase 1 (P29475 whole entry): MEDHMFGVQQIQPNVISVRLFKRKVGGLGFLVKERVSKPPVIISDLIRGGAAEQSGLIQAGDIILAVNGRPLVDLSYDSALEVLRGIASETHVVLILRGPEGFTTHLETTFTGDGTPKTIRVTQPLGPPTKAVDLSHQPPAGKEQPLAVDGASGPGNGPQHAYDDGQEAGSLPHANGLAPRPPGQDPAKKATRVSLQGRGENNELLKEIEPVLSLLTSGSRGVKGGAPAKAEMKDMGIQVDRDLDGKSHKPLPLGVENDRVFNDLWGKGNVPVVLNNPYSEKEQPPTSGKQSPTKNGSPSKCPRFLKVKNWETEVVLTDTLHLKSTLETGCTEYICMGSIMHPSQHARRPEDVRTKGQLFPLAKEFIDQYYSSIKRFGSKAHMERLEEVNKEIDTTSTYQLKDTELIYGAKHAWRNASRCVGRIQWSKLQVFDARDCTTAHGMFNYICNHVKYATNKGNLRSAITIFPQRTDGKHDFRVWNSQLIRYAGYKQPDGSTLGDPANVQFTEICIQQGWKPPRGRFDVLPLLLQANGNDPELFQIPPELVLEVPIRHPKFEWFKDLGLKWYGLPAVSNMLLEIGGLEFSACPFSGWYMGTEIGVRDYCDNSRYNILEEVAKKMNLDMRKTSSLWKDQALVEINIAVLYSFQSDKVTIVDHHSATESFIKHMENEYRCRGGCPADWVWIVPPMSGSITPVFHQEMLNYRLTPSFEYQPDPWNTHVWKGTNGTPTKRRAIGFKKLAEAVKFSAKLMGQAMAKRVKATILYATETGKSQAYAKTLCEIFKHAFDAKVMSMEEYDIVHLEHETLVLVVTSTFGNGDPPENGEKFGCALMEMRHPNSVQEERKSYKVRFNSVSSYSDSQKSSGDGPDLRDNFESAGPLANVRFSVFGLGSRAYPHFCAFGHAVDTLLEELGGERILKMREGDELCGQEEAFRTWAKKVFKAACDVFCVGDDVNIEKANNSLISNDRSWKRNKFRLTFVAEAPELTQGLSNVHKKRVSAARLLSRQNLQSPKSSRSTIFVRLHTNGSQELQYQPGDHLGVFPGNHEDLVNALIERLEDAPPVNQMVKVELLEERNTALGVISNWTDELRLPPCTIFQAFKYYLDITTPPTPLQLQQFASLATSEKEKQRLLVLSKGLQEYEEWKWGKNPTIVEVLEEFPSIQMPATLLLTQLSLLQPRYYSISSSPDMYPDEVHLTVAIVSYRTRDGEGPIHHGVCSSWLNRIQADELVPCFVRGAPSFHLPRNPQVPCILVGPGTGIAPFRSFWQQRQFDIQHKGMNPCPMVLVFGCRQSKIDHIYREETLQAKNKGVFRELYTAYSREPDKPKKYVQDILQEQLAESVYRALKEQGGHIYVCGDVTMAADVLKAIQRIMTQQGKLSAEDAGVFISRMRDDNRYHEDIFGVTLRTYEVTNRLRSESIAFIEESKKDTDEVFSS
Series [3] has as its target T3, Nitric oxide synthase, inducible (Mus musculus, UniProt P29477).
T3 sequence (P29477 whole entry): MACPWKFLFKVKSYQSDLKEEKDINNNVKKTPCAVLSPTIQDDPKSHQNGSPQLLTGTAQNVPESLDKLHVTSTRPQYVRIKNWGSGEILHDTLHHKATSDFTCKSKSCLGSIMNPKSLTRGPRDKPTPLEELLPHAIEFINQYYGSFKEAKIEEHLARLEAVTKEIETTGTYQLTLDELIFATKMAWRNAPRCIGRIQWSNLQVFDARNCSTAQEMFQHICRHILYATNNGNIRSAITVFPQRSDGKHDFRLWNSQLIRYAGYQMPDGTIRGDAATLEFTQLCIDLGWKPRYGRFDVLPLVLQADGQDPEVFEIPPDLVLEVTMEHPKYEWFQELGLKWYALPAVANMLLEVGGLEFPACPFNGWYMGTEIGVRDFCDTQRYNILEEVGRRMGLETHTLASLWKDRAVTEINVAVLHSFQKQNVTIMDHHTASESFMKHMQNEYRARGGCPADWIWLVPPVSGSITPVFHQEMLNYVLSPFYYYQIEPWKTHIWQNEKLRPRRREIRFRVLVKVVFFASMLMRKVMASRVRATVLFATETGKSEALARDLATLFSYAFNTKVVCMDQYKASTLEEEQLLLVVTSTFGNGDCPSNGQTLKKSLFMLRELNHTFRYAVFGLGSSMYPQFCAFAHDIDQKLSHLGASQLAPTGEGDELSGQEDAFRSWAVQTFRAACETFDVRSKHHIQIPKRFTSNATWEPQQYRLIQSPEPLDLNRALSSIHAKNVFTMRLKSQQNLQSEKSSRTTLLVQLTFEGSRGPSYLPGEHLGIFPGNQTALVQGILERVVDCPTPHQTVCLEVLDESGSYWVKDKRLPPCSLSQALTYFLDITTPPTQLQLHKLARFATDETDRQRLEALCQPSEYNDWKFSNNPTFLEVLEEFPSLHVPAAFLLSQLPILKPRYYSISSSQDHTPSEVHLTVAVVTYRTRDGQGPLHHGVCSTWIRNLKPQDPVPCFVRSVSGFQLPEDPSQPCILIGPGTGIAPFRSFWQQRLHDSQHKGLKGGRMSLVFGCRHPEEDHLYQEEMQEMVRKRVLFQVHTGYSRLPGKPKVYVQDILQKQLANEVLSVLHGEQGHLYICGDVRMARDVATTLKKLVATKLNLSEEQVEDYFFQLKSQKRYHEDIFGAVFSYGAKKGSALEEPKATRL
Briefly: Inhibition of mouse iNOS expressed in HEK293 cells assessed as NO production in by transient transfection assay. It counts as cell-based. In a few lines: as §1

The subject of another series is Mus musculus. The series can be described thus: Reduction of plasma nitrate level in LPS-challenged BALB/c mouse at 30 mg/kg, po. Type of series: functional. More on the design: scale not given: the % may be the effect or the level left. An outline of the steps:
(§2)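 Male Balb/c mice were dosed by oral gavage (90% PEG/5% Tween 80/5% PVP + 90% CMC (0.5% w/v)) at t = 0 h, 30 mg/kg for single-dose lines. LPS 10 mg/kg ip in 0.9% NaCl followed immediately. At 6 h, EDTA plasma was taken for nitrate and drug levels. Nitrate reduction is relative to vehicle; ED50 came from full oral dose-response.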

Series [4] is described as follows: Drug level in LPS-challenged BALB/c mouse plasma at 30 mg/kg, po after 6 hrs. It counts as ADME, organism-based. Also noted: dose 30 mg/kg, route oral. In a few lines: as §2

T1 sequence (P35228 whole entry): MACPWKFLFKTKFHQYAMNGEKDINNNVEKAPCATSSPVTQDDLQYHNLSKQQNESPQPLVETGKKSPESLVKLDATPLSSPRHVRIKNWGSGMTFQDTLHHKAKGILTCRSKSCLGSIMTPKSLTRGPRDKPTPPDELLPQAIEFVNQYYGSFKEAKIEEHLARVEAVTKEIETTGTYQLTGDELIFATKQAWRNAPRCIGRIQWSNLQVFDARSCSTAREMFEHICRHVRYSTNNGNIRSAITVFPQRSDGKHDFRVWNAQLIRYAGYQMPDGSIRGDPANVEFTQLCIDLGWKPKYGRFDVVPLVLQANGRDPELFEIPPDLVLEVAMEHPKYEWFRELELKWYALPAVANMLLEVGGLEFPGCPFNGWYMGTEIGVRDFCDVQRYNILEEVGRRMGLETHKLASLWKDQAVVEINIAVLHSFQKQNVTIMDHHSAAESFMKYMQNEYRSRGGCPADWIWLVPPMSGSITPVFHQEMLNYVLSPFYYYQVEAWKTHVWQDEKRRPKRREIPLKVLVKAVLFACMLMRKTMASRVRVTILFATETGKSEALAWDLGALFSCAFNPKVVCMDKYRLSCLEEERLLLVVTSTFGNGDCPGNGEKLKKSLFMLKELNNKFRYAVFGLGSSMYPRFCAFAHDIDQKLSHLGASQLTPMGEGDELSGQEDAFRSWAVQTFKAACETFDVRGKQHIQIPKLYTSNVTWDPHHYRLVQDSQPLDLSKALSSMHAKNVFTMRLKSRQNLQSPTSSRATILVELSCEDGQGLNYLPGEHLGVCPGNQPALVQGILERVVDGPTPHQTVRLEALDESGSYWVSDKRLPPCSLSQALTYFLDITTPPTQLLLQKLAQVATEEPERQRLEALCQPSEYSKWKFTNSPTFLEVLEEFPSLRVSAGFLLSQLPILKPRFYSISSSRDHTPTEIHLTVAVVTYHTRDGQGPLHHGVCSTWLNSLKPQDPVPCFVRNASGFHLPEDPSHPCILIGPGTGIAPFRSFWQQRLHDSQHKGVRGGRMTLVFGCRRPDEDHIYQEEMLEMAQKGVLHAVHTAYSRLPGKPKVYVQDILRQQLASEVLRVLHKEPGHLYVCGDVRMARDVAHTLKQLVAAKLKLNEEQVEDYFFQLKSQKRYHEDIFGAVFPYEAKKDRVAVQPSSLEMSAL

As to `Cc1ncsc1C(=O)N(Cc1cc[nH]c(=O)c1)c1cccc(Cl)c1`, the EC50 in series [1] was over 100000 nM. Besides, in series [2], the inhibition was under 50%.

In the case of `Cc1ncsc1C(=O)N(Cc1cc(=O)n(C)c2c(F)cccc12)c1cccc(Cl)c1`, the EC50 in series [1] is over 100000 nM. For the same compound, in series [2], the inhibition is under 50%.

With `Cc1noc(C)c1C(=O)N(Cc1cc(=O)[nH]c2c(F)c(F)ccc12)c1cccc(Cl)c1`, the EC50 is 3 nM in series [1], 1.2 µM on Nitric oxide synthase 3, 97 nM at Nitric oxide synthase 1 and 22 nM in series [3]. The Activity with Mus musculus turned out to be 67%.

On to `COc1cc(CN(C(=O)c2scnc2C)c2cccc(Cl)c2)c2cccc(F)c2n1`, for which, in series [1], the EC50 is over 100000 nM. Also, in series [2], the inhibition is under 50%.

Take `Cc1ncsc1C(=O)N(Cc1c(F)c(=O)[nH]c2c(F)cccc12)c1cccc(Cl)c1`: the EC50 is 26 nM in series [1], 35 µM on Nitric oxide synthase 3, over 10000 nM on Nitric oxide synthase 1 and 130 nM in series [3]. Besides, the Activity in the series on Mus musculus is 29%.

As to `Cc1ncsc1C(=O)N(Cc1ccnc2c(F)cccc12)c1cccc(Cl)c1`, in series [1], the EC50 was over 100000 nM. Besides, the inhibition in series [2] is under 50%.

With `Cc1ncsc1C(=O)N(Cc1c[n+]([O-])cc2c(F)cccc12)c1cccc(Cl)c1`, the concentration giving a half-maximal response (EC50) worked out at 87 nM in series [1] and 660 nM in series [3]. In addition, the Activity with Mus musculus was 20%. Moreover, the concentration at 6 h in series [4] was 39 ng/mL.
